Assays:
[1] = target: T1, Macrophage migration inhibitory factor (Homo sapiens) (UniProt P14174); test: Inhibitory activity against macrophage migration inhibitory factor tautomerase (MIF) at a concentration of 0.5 mM
T1 sequence (whole entry): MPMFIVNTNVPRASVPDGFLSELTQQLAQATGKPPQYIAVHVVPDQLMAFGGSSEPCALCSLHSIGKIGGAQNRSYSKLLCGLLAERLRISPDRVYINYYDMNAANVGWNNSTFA
How it was run: (§1)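 Recombinant human MIF expressed in E. coli. The substrate is L-dopachrome methyl ester, generated by oxidizing 10 mM precursor stocks in 10 mM sodium phosphate, pH 6.0, with sodium periodate for 10 min, then quenching with methionine. Final substrate is 0.5 mM, with test compound at the stated concentration. The reaction starts on adding MIF from a 20 mg/mL stock. Percent inhibition is taken from the absorbance decrease at 475 nm over 1 min.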

[2] = target: T1, Macrophage migration inhibitory factor (Homo sapiens); test: Inhibitory activity against macrophage migration inhibitory factor tautomerase (MIF) at a concentration of 0.06 mM; how it was run: as §1
[3] = target: T1, Macrophage migration inhibitory factor (Homo sapiens); test: Inhibitory activity against macrophage migration inhibitory factor tautomerase (MIF) at a concentration of 0.125 mM; how it was run: as §1
[4] = target: T1, Macrophage migration inhibitory factor (Homo sapiens); test: Inhibitory activity against macrophage migration inhibitory factor tautomerase (MIF) at a concentration of 0.25 mM; how it was run: as §1
[5] = target: T1, Macrophage migration inhibitory factor (Homo sapiens); test: Inhibitory activity against macrophage migration inhibitory factor tautomerase (MIF) at a concentration of 0.02 mM; how it was run: as §1

| inhibition [1] | inhibition [2] | inhibition [3] | inhibition [4] | inhibition [5] | Compound |
| --- | --- | --- | --- | --- | --- |
| 92% | 22% | 54% | 88% | – | CC1N=C2C=C(O)C(=O)C=C2C1O (stereo not drawn) |
| 35% | – | – | – | – | CC1(C(=O)O)CC2=CC(=O)C(O)=CC2=N1 (racemic) |
| 34% | – | – | – | – | COC(=O)C1(C)CC2=CC(=O)C(O)=CC2=N1 (racemic) |

Second part, the molecule before the results:

| Compound | inhibition [1] | inhibition [2] | inhibition [3] | inhibition [4] | inhibition [5] |
| --- | --- | --- | --- | --- | --- |
| O=C1C=C2C(=NC(C(=O)O)C2O)C=C1O (stereo not drawn) | 100% | 9% | 41% | 98% | – |
| CCCC(C(N)=O)C1=CC(O)C(O)=CC1 (stereo not drawn) | 0% | – | – | – | – |
| CCOC(=O)/C=C/C1=CC(O)C(O)=CC1 (stereo not drawn) | 0% | – | – | – | – |
| C[N+]1=C2C=C(O)C(=O)C=C2C(O)C1 (stereo not drawn) | 98% | – | 54% | 79% | 21% |
| C[C@@]1(C(=O)O)CC2=CC(=O)C(O)=CC2=N1 | 29% | – | – | – | – |
| COC(=O)[C@]1(C)CC2=CC(=O)C(O)=CC2=N1 | 45% | – | – | – | – |

Source: ChEMBL document CHEMBL1131879, “Inhibition of macrophage migration inhibitory factor (MIF) tautomerase activity by dopachrome analogs” (Bioorg Med Chem Lett, 1999)
